Measured values from ChEMBL document CHEMBL1144223, “Design, synthesis, and docking studies of novel benzopyrone derivatives as H(1)-antihistaminic agents” (Bioorg Med Chem, 2008).
Where a name gives a salt, the structure may show the parent alone.

Columns and labels:
Assay type in all cases: functional, tissue-based
Histamine H1 receptor [1] = biological target: T1, Histamine H1 receptor (Cavia porcellus, UniProt P31389); assay: Antagonist activity at histamine H1 receptor in guinea pig ileum assessed as inhibition of histamine-induced contractions at 0.1 mg/ml
T1 sequence (P31389 whole entry): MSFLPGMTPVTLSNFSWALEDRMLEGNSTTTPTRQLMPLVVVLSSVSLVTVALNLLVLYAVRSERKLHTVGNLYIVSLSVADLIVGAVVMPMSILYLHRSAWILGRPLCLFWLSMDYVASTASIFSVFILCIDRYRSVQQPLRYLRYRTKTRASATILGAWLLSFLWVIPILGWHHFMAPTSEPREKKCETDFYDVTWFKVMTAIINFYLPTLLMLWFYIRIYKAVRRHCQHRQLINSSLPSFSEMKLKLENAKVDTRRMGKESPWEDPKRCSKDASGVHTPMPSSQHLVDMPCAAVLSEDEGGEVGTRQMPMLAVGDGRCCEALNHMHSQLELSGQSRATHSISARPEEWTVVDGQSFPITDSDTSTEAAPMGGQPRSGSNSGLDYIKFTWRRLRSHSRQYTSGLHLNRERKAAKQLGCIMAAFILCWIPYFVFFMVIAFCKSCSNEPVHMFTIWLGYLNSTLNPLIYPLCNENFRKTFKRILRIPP
Outline: (§1)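 Isolated ileum from male guinea pigs (250–400 g), killed by a blow to the skull and cervical dislocation. Segments 2–3 cm long were tied to an aerating tube and an isotonic transducer. Cumulative histamine diphosphate was added every 2 min, from the threshold concentration up to the maximal response. Contraction height was expressed as % of the maximum with saline. EC50 and Emax were compared with saline (Student's t-test, n = 5 strips, mean ± SEM).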

Histamine H1 receptor [2] = biological target: T1, Histamine H1 receptor; assay: Antagonist activity at histamine H1 receptor in guinea pig ileum assessed as inhibition of histamine-induced contractions at 1.0 mg/ml; outline: as §1
[3] = biological target: Histamine H1 receptor (Cavia porcellus) (UniProt P31389); assay: Antagonist activity at histamine H1 receptor in guinea pig ileum assessed as inhibition of histamine-induced contractions at 0.5 mg/ml relative to control; outline: as §1
Chain of Histamine H1 receptor (Cavia porcellus) (P31389 whole entry): as above

[4] = biological target: Histamine H1 receptor (Cavia porcellus) (UniProt P31389); assay: Antagonist activity at histamine H1 receptor in guinea pig ileum assessed as inhibition of histamine-induced contractions at 1.0 mg/ml relative to control; outline: as §1
[5] = biological target: Histamine H1 receptor (Cavia porcellus) (UniProt P31389); assay: Antagonist activity at histamine H1 receptor in guinea pig ileum assessed as inhibition of histamine-induced contractions at 0.1 mg/ml relative to control; outline: as §1
Histamine H1 receptor [6] = biological target: T1, Histamine H1 receptor; assay: Antagonist activity at histamine H1 receptor in guinea pig ileum assessed as inhibition of histamine-induced contractions at 0.5 mg/ml; outline: as §1
[7] = biological target: Histamine H1 receptor (Cavia porcellus) (UniProt P31389); assay: Antagonist activity at histamine H1 receptor in guinea pig ileum assessed as inhibition of histamine-induced contractions at 5 ug/ml relative to control; outline: as §1
Histamine H1 receptor [8] = biological target: T1, Histamine H1 receptor; assay: Antagonist activity at histamine H1 receptor in guinea pig ileum assessed as inhibition of histamine-induced contractions at 5 ug/ml; outline: as §1

Row | Structure (SMILES) | EC50 (Histamine H1 receptor [1]) [nM] | EC50 (Histamine H1 receptor [2]) [nM] | Emax [3] [%] | Emax [4] [%] | Emax [5] [%] | EC50 (Histamine H1 receptor [6]) [nM] | Emax [7] [%] | EC50 (Histamine H1 receptor [8]) [nM]
1 | O=c1cc(-c2ccccc2)c2ccc(OCC(O)CN3CCNCC3)cc2o1 (centres undefined) | 15.2 | 22.6 | 100 | 53 | 100 | 16.6 | – | –
2 | Cc1cc(=O)oc2ccc(OCC(O)CN3CCN(C)CC3)cc12 (centres undefined) | 17.4 | 24.4 | 98 | 54 | 100 | 18.1 | – | –
3 | CCCNCC(O)COc1ccc2c(-c3ccccc3)cc(=O)oc2c1 (centres undefined) | 15.8 | 24.1 | 100 | 53 | 100 | 17.8 | – | –
4 | Cc1cc(=O)oc2ccc(OCC(O)CN3CCCCC3)cc12 (centres undefined) | 17.3 | 26.2 | 98 | 55 | 100 | 20.5 | – | –
5 | CN(C)CCC(c1ccccc1)c1ccccn1 (centres undefined) [PHENIRAMINE MALEATE] | – | – | – | – | – | – | 78 | 19.1
6 | CCN(CC)CC(O)COc1ccc2oc(=O)cc(C)c2c1 (centres undefined) | 17 | 27.8 | 96 | 58 | 100 | 19.6 | – | –
7 | CCN(CC)CC(O)COc1ccc2c(-c3ccccc3)cc(=O)oc2c1 (centres undefined) | 16.1 | 24.2 | 95 | 60 | 100 | 17.4 | – | –

The remaining lines, values ahead:

Row | EC50 (Histamine H1 receptor [1]) [nM] | EC50 (Histamine H1 receptor [2]) [nM] | Emax [3] [%] | Emax [4] [%] | Emax [5] [%] | EC50 (Histamine H1 receptor [6]) [nM] | Emax [7] [%] | EC50 (Histamine H1 receptor [8]) [nM] | Structure (SMILES)
8 | 13.2 | 21.5 | 95 | 60 | 100 | 16 | – | – | Cc1cc(=O)oc2ccc(OCC(O)CN3CCN(c4ccccc4)CC3)cc12 (centres undefined)
9 | 11.7 | 18.3 | 96 | 52 | 100 | 12.7 | – | – | COc1ccccc1N1CCN(CC(O)COc2ccc3c(-c4ccccc4)cc(=O)oc3c2)CC1 (centres undefined)
10 | 14.4 | 21.8 | 95 | 58 | 100 | 16.3 | – | – | O=c1cc(-c2ccccc2)c2ccc(OCC(O)CN3CCOCC3)cc2o1 (centres undefined)
11 | 13.7 | 20 | 96 | 58 | 100 | 14.6 | – | – | COc1ccccc1N1CCN(CC(O)COc2ccc3oc(=O)cc(C)c3c2)CC1 (centres undefined)
12 | 14.8 | 23.5 | 94 | 60 | 100 | 15.8 | – | – | O=c1cc(-c2ccccc2)c2ccc(OCC(O)CN3CCCCC3)cc2o1 (centres undefined)
13 | 11.8 | 18.2 | 94 | 54 | 100 | 13.8 | – | – | O=c1cc(-c2ccccc2)c2ccc(OCC(O)CN3CCN(c4ccccc4)CC3)cc2o1 (centres undefined)
